From PubChem
This is one part of a sample in which hits are shown more often than they occur.
697 NFkB inh = inhibitors of the PMA/ionomycin-induced NF-kB reporter in 697 B cells | inhibition, % at 4 µM | AID 435022 | hit rate 0.33% among 330,000 | 697 B-cell NF-kB luciferase reporter, 16 h; in the data active = inhibition above about 35%
UPR CHOP act = apoptotic UPR (CHOP) activation; CHO-CHOP luciferase reporter, luminescence; percent of tunicamycin response over DMSO baseline; activation, % at 10 µM; hit rate 0.34% among 330,000;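 active = at 10 µM dose, activation of 40% or more, normalized to positive control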;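 note: 100% = tunicamycin at 10 µg/mL and 0% = DMSO alone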
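measured by = luciferase luminescence | assay system = CHO-CHOP cells, stable luciferase reporter of PERK-eIF2a-CHOP signalling | amount = 500 reporter cells seeded per well | timing = 6 h compound exposure at 37 °C after overnight seeding | controls = positive tunicamycin 10 µg/mL, negative DMSO alone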
CHOP inhibitor = CHOP inhibition in unfolded protein response; CHO-K1 CHOP-promoter luciferase, tunicamycin-induced, 15-18 h; AID 2732; inhibition, % at 10 µM; hit rate 3.8% among 220,000;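 active = compounds that reduced the stress-induced luciferase reporter signal by more than about 70% of percent inhibition, limit read from the data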;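 note: 0% = tunicamycin plus vehicle and 100% = wells without tunicamycin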
Jurkat NFkB inh = lowers PMA/ionomycin-induced NF-kB signal in Jurkat cells | hit rate 0.53% among 330,000 | PMA/ionomycin-induced NF-kB luciferase reporter, luminescence | inhibition, % at 4 µM | AID 435003; in the data active = inhibition above about 50%
UPR XBP1 act = activators of adaptive arm of unfolded protein response (XBP1); AID 463104; hit rate 0.33% among 330,000; CHO-XBP1 luciferase reporter, IRE1-XBP1 UPR activation, luminescence; percent of tunicamycin response, DMSO as zero; activation, % at 20 µM;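 active = versus positive control, 20 µM dose yields 30% or more activation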;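 note: 100% = tunicamycin at 10 µg/mL and 0% = DMSO only wells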
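Material – CHO cell line with stable XBP1 luciferase reporter · Buffer or medium – F12 plus 10% FBS · Compound – single point, 20 µM final compound, 1% DMSO · Schedule – 16-18 h cell attachment at 37 °C, then 6 h compound exposure · Signal – Steady-Glo luminescence read · Benchmarks – high control tunicamycin 10 µg/mL final, low control DMSO vehicle only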
* marks the source's active call; other numbers are inactive results; . = no result given.

SMILES | 697 NFkB inh | UPR CHOP act | CHOP inhibitor | Jurkat NFkB inh | UPR XBP1 act
CCOc1ccc2nc(NC(=O)c3cccc(-c4cc5ccccc5oc4=O)c3)sc2c1 | . | . | 92* | . | .
Cc1cccnc1NC(=O)CNC(=O)C12CC3CC(CC(C3)C1)C2 | 10 | 1 | . | 6 | -1
O=C(Nc1cccc(C(F)(F)F)c1)C(Sc1ncnc2ccccc12)c1ccccc1 (stereo not given) | 16 | 0 | 76* | 5 | -3
N/C(=N/OC(=O)c1cccc([N+](=O)[O-])c1)c1cccc([N+](=O)[O-])c1 | -18 | 4 | 9 | -48 | 3
O=C(CSc1nnc(Cc2csc(Nc3cccc(Cl)c3)n2)o1)N1CCc2ccccc21 | 6 | -2 | 89* | -5 | -1
Cc1cc(C)nc(NS(=O)(=O)c2ccc(NC(=O)CCC3COc4ccccc4O3)cc2)n1 (stereo not given) | 17 | -4 | 77* | 10 | 0
CN=C(C)/C(C(=O)OC)=C(/O)c1c(F)cccc1F | 5 | -2 | 8 | -4 | -1
CCC1NC(=O)c2ccccc2N1c1cccc(Cl)c1 (stereo not given) | -22 | -1 | . | -18 | 2
Oc1ccccc1C(=S)N1CCN(C(=S)c2ccccc2O)CC1 | 2 | 0 | . | -24 | -6
Cc1ccc2nc(NC(=O)CSCC(=O)OCC(=O)c3ccccc3)sc2c1 | . | . | 71* | . | .
Cc1cc(CNC(=O)C2(C(F)(F)F)C/C(=C\Cc3ccccc3)CCCO2)nn1C (stereo not given) | 9 | -1 | . | 16 | -5
Nc1c(N=Nc2cccc(Cl)c2)c(=O)[nH]n1-c1ccccc1 | -2 | 4 | 72* | 4 | 3
Cc1ccccc1NC(=O)CN1C(=O)NC2(CCc3ccccc32)C1=O (stereo not given) | 21 | -1 | . | 1 | -1
Cc1ccc(-c2nc(-c3ccccn3)no2)cc1Cl | -116 | -8 | 83* | 13 | -8
CCOC(=O)c1c(C)[nH]c(C(=O)Nc2ccc(NC(C)=O)cc2)c1C | 23 | -1 | 28 | 1 | -5
COc1ccc(C(=O)Nc2c(N)nc(SCC(=O)N3CCCCCC3)[nH]c2=O)cc1OC | 14 | -2 | 12 | 2 | 0
CCN(CC)c1ncnc2c1ncn2Cc1c(Cl)cccc1Cl | -32 | 0 | 6 | 9 | 1
O=C(c1cc2nc(-c3ccc(F)cc3)cc(C(F)(F)F)n2n1)N1CCCCC1c1cccnc1 (stereo not given) | -59 | 4 | 73* | 28 | 17
O=C(Cc1c(Cl)cccc1Cl)NCCc1ccc(Cl)cc1 | 1 | 2 | 75* | 5 | -3
O=C(NC(=S)Nc1nc(-c2ccccc2)cs1)c1cccs1 | -28 | 3 | 74* | 19 | 0
C=CCn1c(SCC(=O)NNC(=O)Nc2ccc(C)cc2)nnc1-c1ccccc1 | 10 | 1 | 0 | 11 | 1
Cc1cc(NC(=O)CCl)n(-c2nc3ccccc3s2)n1 | 9 | 11 | 77* | -42 | 3
CCCN(CC(=O)Nc1ccccc1OC)C(=O)C1=COCCO1 | 4 | -4 | . | -20 | 4
N/C(=N\OC(=O)c1ccc2ccccc2c1)c1cccc([N+](=O)[O-])c1 | -29 | 7 | -16 | -51 | 3
CCOc1ccc(C(=O)c2cc([N+](=O)[O-])ccc2Cl)cc1 | 19 | 0 | 82* | 15 | 4
SMILES | 697 NFkB inh | UPR CHOP act | CHOP inhibitor | Jurkat NFkB inh | UPR XBP1 act
O=C(/C=C/c1ccc(Cl)cc1)N(c1ccccn1)C1CCCCC1 | 4 | 0 | 70* | -2 | -2
O=C(CCl)Nc1cccc(S(=O)(=O)N2CCCCCC2)c1 | 17 | 15 | 93* | 21 | -1
O=c1[nH]c(Cn2nnc(-c3ccccc3)n2)nc2scc(-c3ccccc3)c12 | -7 | 0 | 89* | -1 | -3
Cc1ccc(/C=C2\SC(=S)N(CC(=O)Nc3cccnc3)C2=O)cc1 | -1 | 0 | 86* | 1 | -1
CSc1cccc2sc(NC(=O)C3=COCCO3)nc12 | 3 | 3 | . | -24 | 3
Cc1ccc(NC(=O)C2CCCN(C(=O)c3ccc(Cl)cc3)C2)cc1S(=O)(=O)N1CCOCC1 (stereo not given) | -2 | -2 | 11 | 19 | 0
CCCc1ccc2oc(C(=O)N3CCNC(=O)C3CC(=O)OC)c(C)c2c1 (stereo not given) | -47 | 2 | . | 1 | -1
CCCc1nc2ccccc2c(C(=O)OCC(=O)Nc2cccc(S(=O)(=O)N3CCOCC3)c2)c1CC | -7 | 2 | 77* | -7 | 3
COc1ccc(C(=O)O/N=C(\N)c2ccc(Br)cc2)cc1 | -70 | 3 | . | -75 | 3
O=C(Nc1cc(S(=O)(=O)Nc2ccc(Cl)cc2)ccc1O)c1ccc(S(=O)(=O)N2CCCCCC2)cc1 | -5 | -1 | -1 | 2 | -3
Nc1nc(-c2cccnc2)nn1C(=O)c1ccc(F)cc1 | . | . | 22 | . | .
CCOc1ccc(NS(=O)(=O)c2cccc(C(=O)N(C)Cc3ccco3)c2)cc1 | -4 | -1 | . | -11 | -2
CC(C)(C)c1cc(=O)n(-c2ccccc2)[nH]1 | . | . | 70* | . | .
Cc1ccc(-c2nn(-c3ccccc3)cc2CO)cc1 | -43 | 7 | . | -52 | 4
C=C(C)c1nc(N)nc(N)n1 | 5 | 0 | 23 | -3 | 0
O=C(N/C=N/OCc1ccc(Cl)cc1Cl)NOCc1ncc(C(F)(F)F)cc1Cl | 15 | 3 | 95* | 5 | -1
Cc1cc(CN(C)C(=O)CC2C(=O)NCCN2Cc2ccc(-c3ccccc3)cc2)on1 (stereo not given) | 8 | -2 | . | -5 | -2
Cc1cc(C)cc(NC(=O)C(=O)NCC2CCCN2S(=O)(=O)c2cccs2)c1 (stereo not given) | -20 | 0 | . | -8 | 2
O=C(Nc1ccc(Cl)cn1)c1ccc(COCC(F)(F)C(F)F)o1 | -4 | 0 | 96* | -10 | 3
CCc1cccc2c1NC1(CCCC1)CC2C (stereo not given) | 1 | -1 | 91* | -5 | -3
Cc1ccc(/C=N/Nc2nc(Cl)c(Cl)cc2Cl)s1 | -78 | 4 | 83* | -85 | 7
CCOc1nc(-c2ccccc2Cl)ccc1C#N | 8 | -2 | 71* | -4 | 0
O=C(COc1ccc(-c2ccccc2)cc1)N/N=C/c1cc(O)ccc1Br | 12 | 2 | 81* | -3 | -5
CC1=C(C)/C(=N/OC(=O)c2cccc([N+](=O)[O-])c2)C=CC1=O | -8 | 16 | 92* | 11 | -4
